# Bioassay records as filed in PubChem BioAssay.
# An excerpt weighted towards active compounds, which were near 1.7% of everything screened.
# SUMO1 PPI mod: modulators of SUMO1 protein-protein interactions, primary screen, biochemical, uHTS | SUMO1 binding to a labelled peptide, TR-FRET, 1 h | inhibition, % at 20 µM | actives 0.33% (n = 360,000); in the data active = inhibition above about 37%
# Scp1 inh: Scp-1 phosphatase inhibitors, primary screen, biochemical, colorimetric, uHTS | inhibition, % at 20 µM | Recombinant Scp1, phosphopeptide, malachite green phosphate absorbance | actives 0.88% (n = 340,000);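 active = inhibition above about 50% at 20 µM, limit read from the data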;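 also: plate controls were DMSO wells with enzyme for no effect and wells lacking enzyme for full effect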
#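 Times: enzyme reaction 45 min at room temperature, colour 5 min, stabilisation 30 min. Material: SCP-1 catalytic fragment, aa 76-261. Medium: Acidic Tris acetate buffer with magnesium and detergent. Signal: colorimetric free-phosphate detection, absorbance 630 nm. Read-out basis: % inhibition of SCP-1 phosphate liberation. Reagent: Phosphorylated 17-residue peptide substrate.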
# LMPTP inh: LMPTP phosphatase inhibitors, primary screen, biochemical, fluorescence intensity, uHTS. recombinant LMPTP-A, OMFP fluorogenic substrate. inhibition, % at 20 µM. Low molecular weight phosphotyrosine protein phosphatase (Homo sapiens), P24666. actives 0.22% (n = 360,000);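 active = compounds that cut the enzyme signal by at least half of the control window in the single-dose screen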;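 also: plate controls were DMSO wells with enzyme plus substrate for no effect and substrate without enzyme for full effect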
#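 test system = LMPTP-A | amount = 0.625 nM LMPTP-A final | reagent = fluorogenic phosphatase substrate OMFP at 400 µM final | incubation = 50 min at room temperature | benchmarks = no-enzyme low control, uninhibited high control | medium = Bis-Tris pH 6.0, DTT, detergent | signal = fluorescence intensity of OMFP turnover product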
# STEP block: STEP phosphatase inhibitors, primary screen, biochemical, fluorescence intensity, uHTS; Tyrosine-protein phosphatase non-receptor type 5 (Homo sapiens), P54829; recombinant STEP, OMFP fluorogenic substrate; inhibition, % at 20 µM; actives 0.25% (n = 360,000); AID 588621, 2011;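 active = inhibition at 20 µM, scaled per plate between control wells, above about 37%, limit read from the data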;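 also: 0% = DMSO with enzyme and substrate and 100% = substrate only without enzyme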
#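 Measure: Control-normalized % inhibition with plate pattern correction | Test system: STEP phosphatase, cell-free reaction | Medium: pH 6.0 Bis-Tris with DTT and Tween 20 | Technique: Fluorescence, 480/540 nm | Times: Reaction 20 min, ambient temperature | Doses: Single compound dose of 20 µM, 1% DMSO final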
# DNMT1 block: human DNMT1 methyltransferase inhibitors, primary screen, biochemical, molecular beacon, fluorescence, HinP1I cleavage, uHTS | actives 0.83% (n = 360,000) | AID 588458, 2011 | DNA (cytosine-5)-methyltransferase 1 (Homo sapiens), P26358 | inhibition (reported as % activation of signal), % at 10 µM; in the data active = inhibition above about 50%
# The depositor's hits bear a star; x = not tested or not shown; ! = not active in a repeat.
SMILES,SUMO1 PPI mod,Scp1 inh,LMPTP inh,STEP block,DNMT1 block
COc1cc(CCN(C(C)=O)C2C(=O)Nc3ccccc3N=C2c2ccc3c(c2)OCO3)cc(OC)c1 (stereo not drawn),0,x,-1,1,-2
COc1cc(SC)ccc1C(=O)NCCCn1ccnc1,6,-10,0,-3,-2
C=CCn1c(=O)[nH]c2nc3cc(N=CN(C)C)c(C)cc3nc2c1=O,-35,-12,0,-10,12
COc1cccc(N=C2NC(=O)/C(=C/c3cc([N+](=O)[O-])ccc3O)S2)c1,-5,44,88*,50*,3
C=CCn1c(SCc2nc3ccccc3c(=O)[nH]2)nc2sc3c(c2c1=O)CCCC3,x,-11,x,x,x
Nc1c(C(=O)NC2CC2)sc2nc3c(c(-c4ccco4)c12)CC/C3=C/c1ccco1,95*,84*,71*,15,91*
Cc1cc(=O)oc2cc(OCc3ccc(C(=O)OCC(=O)NC4CCS(=O)(=O)C4)cc3)ccc12 (stereo not drawn),57*,50,13,6,20
O=C(Nc1nc(-c2ccccc2)cs1)C1CCCN(S(=O)(=O)c2ccccc2)C1 (stereo not drawn),42*,-23,4,0,-7
NN1C(=O)c2cccc3c(C(=O)O)ccc(c23)C1=O,-16,12,-2,2,4
Cc1cc(C)cc(NC(=O)NN2C(C)CCCC2C)c1 (stereo not drawn),54*,-3,1,0,2
CC(=O)NC(c1ccccc1)c1nc(-c2cc(F)cc(F)c2)cs1 (stereo not drawn),1,x,3,1,-1
Cc1cc(C)c(S(=O)(=O)/N=C2\C=C(Nc3ccc(C(=O)O)cc3)C(=O)c3ccccc32)c(C)c1,58*,36,6,6,36
N#Cc1c(N2CCCC(O)C2)nc(N)c2c(N)nc3c(c12)CC(=O)N3C12CC3CC(CC(C3)C1)C2 (stereo not drawn),56*,5,49*,19,84*
COc1cc(C(CC(=O)N2CCCC2)c2c(OC)cc(OC)c3c(-c4ccccc4)cc(=O)oc23)cc(OC)c1OC (stereo not drawn),-13,29,3,2,31
c1ccc(CN2CCC(N3CCC(N4CCCCCC4)CC3)CC2)cc1,-33,-12,-6,0,-5
CC(=O)c1cccc(NC(=O)c2cccc(N3C(=O)c4ccccc4C3=O)c2)c1,61*,49,3,6,0
O=C(Nc1cccc(C(=O)O)c1)/C(=C\c1ccc2c(c1)OCO2)NC(=O)c1ccccc1Cl,-8,-2,-1,3,3
O=C(O)c1ccc(N=C2c3ccccc3-c3ccccc32)cc1,-25,-12,-1,3,13
CCN1C(=O)c2ccccc2Sc2ccc(C(=O)O)cc21,5,-13,-2,-2,0
O=C(N/N=C/c1ccc(O)c(Br)c1)c1cc2c(ccc3ccccc32)o1,-1,1,-1,-2,-4
O=C(CNc1ccc2c(c1)OCO2)N/N=C\c1ccccc1Cl,51*,-4,3,-3,-12
COc1ccc2cc3[n+](cc2c1O)CCc1cc2c(cc1-3)OCO2,38,x,64*,x,x
O=C(COC(=O)c1ccc(CO)cc1)Nc1ccc2ccccc2c1,-1,-10,0,1,-4
O=C(O)c1ccc(NC2=C/C(=N/S(=O)(=O)c3ccccc3)c3ccccc3C2=O)cc1,62*,-9,7,3,70*
CC1(C(=O)NS(=O)(=O)c2ccc3c(c2)CCO3)CCN1C(=O)C1(c2ccc(Cl)cc2)CC1 (stereo not drawn),4,x,-2,-2,1
SMILES,SUMO1 PPI mod,Scp1 inh,LMPTP inh,STEP block,DNMT1 block
CCSC1=N/C(=C\c2ccc(-c3ccccc3[N+](=O)[O-])o2)C(=O)S1,-1,-20,5,1,-3
N#CCNC(=O)c1nn2c(C(F)(F)F)cc(-c3ccccc3)nc2c1Br,-15,-9,0,0,-6
CC(=Cc1ccccc1)C=C1SC(=S)N(CCCC(=O)Nc2ccc(C(=O)O)cc2)C1=O,-2,x,61*,-1,10
COCCCOc1ccnc(CS(=O)c2nc3ccccc3[nH]2)c1C (stereo not drawn),1,14,1,74*,-4
O=C(O)CP(=O)(c1ccccc1)c1ccccc1,46*,-11,0,-4,1
CC(=O)Oc1ccc2c(=O)c(-c3nc4ccccc4s3)coc2c1,-14,-17,1,-1,5
CNc1nc2c(-c3ccc(Cl)cc3)nnn2c2ccccc12,-31,-7,76*,4,21
CCCCn1c(NCc2ccccc2NS(=O)(=O)c2ccc(C)cc2)nc2ccccc21,3,8,4,2,-2
CN(C)N1C(N)=C(C#N)C(c2ccc3c(c2)OCO3)C2=C1CC(C)(C)CC2=O (stereo not drawn),2,-15,0,0,-1
CCC1CCCCN1C(=O)COC(=O)CN(C)S(=O)(=O)c1ccc(NC(C)=O)cc1 (stereo not drawn),1,-4,1,-2,-1
CC(OC(=O)CCN=C1NS(=O)(=O)c2ccccc21)C(=O)Nc1ccc(F)cc1 (stereo not drawn),-1,-7,1,-2,-2
Cc1cc(N2CCN(C(c3ccnc4ccccc34)c3nnnn3-c3c(C)cccc3C)CC2)c2ccccc2n1 (stereo not drawn),4,x,89*,x,x
CC(=O)Nc1ccc(C(=O)Nc2cccc(-c3cnc4ccccc4n3)c2)cc1,49*,21,40,15,34
Cc1cc(C(=O)N/N=C/c2cc(Br)cc(Br)c2OC(=O)c2cccc(F)c2)n[nH]1,7,87*,65*,1,35
Fc1ccccc1COc1ccc(-c2nnn(Cc3ccccc3F)n2)cc1,3,-18,3,-1,-7
O=c1ccc2[n+]([O-])c3ccc(O)cc3oc-2c1,2,31,3,11,58*
CCN1c2ccccc2S(=O)(=O)c2ccccc21,1,-5,0,-1,-1
CN(C)c1ccc(C=c2c3ccccc3n3c2cc(-c2ccccc2)[n+]3C)cc1,-61,10,89*,11,29
COc1ccc(/C=C2\SC(=S)N(CCC(=O)Nc3ccc(C(=O)O)cc3)C2=O)cc1OC,14,95*,44,85*,31
Cc1ccc(NCCN(C)C)c2c(=O)c3cc(O)ccc3sc12,-48,7,11,1,57*
CCOc1ccccc1NC(=O)N1CCC(NC(=O)C2CCCCC2)CC1,3,-8,-1,-2,-2
O=c1[nH]c2ccccc2c2nc(-c3cccc(S(=O)(=O)N4CCCC4)c3)nn12,42*,8,7,9,-2
